Measured values reported in publication PMC9060905 (RSC Advances, 2019).
Like-named read-outs stand apart in the source and are kept apart here. Ends that are not written are not given here.

Key:
ACE = conditions: cited from earlier work
ACE (from rabbit lung) = molecular target: T1, ACE (from rabbit lung) (Oryctolagus cuniculus, UniProt P12822); experiment: ACE-inhibitory activity; assay type: biochemical
T1 sequence (P12822 34-1310): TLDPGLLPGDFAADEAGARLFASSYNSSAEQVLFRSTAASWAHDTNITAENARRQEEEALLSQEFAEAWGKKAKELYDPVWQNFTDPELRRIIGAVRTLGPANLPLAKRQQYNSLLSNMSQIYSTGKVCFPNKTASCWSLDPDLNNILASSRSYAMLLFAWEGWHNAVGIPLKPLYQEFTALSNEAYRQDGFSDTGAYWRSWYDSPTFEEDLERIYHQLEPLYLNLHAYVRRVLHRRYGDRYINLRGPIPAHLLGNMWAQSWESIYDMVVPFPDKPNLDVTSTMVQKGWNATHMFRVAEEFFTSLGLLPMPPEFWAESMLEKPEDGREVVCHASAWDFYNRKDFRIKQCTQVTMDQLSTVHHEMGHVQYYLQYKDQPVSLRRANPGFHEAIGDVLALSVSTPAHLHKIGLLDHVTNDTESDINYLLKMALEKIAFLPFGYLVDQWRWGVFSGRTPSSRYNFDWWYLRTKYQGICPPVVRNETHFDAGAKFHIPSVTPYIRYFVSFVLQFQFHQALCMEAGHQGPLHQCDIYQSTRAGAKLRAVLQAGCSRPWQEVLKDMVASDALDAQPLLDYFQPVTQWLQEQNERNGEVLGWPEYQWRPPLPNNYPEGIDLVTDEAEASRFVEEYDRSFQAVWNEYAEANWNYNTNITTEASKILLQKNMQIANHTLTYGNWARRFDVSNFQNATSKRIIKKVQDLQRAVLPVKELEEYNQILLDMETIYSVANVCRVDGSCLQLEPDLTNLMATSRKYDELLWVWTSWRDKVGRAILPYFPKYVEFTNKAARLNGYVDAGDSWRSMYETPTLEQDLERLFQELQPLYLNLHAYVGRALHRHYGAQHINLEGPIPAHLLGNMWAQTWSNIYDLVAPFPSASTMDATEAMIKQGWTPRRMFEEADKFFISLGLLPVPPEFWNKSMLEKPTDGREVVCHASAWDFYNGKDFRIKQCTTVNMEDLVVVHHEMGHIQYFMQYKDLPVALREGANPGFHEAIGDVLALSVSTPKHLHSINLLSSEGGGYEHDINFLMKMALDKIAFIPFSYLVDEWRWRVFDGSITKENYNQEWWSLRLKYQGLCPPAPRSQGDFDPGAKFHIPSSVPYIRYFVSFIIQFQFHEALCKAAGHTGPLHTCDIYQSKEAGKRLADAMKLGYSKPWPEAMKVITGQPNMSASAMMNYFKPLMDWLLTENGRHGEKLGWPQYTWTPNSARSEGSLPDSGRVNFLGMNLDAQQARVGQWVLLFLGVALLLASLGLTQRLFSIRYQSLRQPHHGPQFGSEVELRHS
In short: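 Rabbit-lung ACE with HHL substrate. Hippuric acid is extracted into ethyl acetate (vortex 5 s, 14100g for 5 min). The upper organic phase is dried in a vacuum oven at 80 °C for 1 h, redissolved in distilled water, and read at 228 nm. Experiments repeated at least three times; mean values used.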

[1] = cited from earlier work
[2] = tested on: ET-1 in vascular endothelial cells; conditions: cited from earlier work

| Substance | ACE inhibition pattern (ACE) | Effect on ET-1 expression in vascular endothelial cells [2] | other results |
| --- | --- | --- | --- |
| EVSQGRP | mixed-mode inhibition patterns | – | – |
| KAQYPYV [KAQYPYV, Lys-Ala-Gln-Tyr-Pro-Tyr-Val] | – | – | IC50 (ACE (from rabbit lung)): 37.1 µM |
| Leu-Ala-Arg-Leu | – | – | Fe2+ chelating ability ([1]; at 0.1 mg mL^-1, tilapia gelatin peptide): 46.53% |
| SAAVGSP | mixed-mode inhibition patterns | – | – |
| Val-Ile-Glu-Pro-Arg | – | inhibiting the expression of ET-1 | – |
| Val-Phe-Tyr | – | inhibiting the expression of ET-1 | – |
| Val-Val-Leu-Tyr-Lys [VVLYK] | mixed-mode inhibition patterns | inhibiting the expression of ET-1 | – |
| YYIVS | – | – | Fe2+ chelating ability ([1]; at 3 mg mL^-1, sweet potato protein peptide): 59.74% |
